What was measured:
[1] = melting temperature; fluorescence melt of hairpins on a sequencing array, two-state fit, raised by 9.35 °C to match UV melts; details: sodium 0.088 M
Summary of the method: (§1)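 Cy3 fluorescence of library hairpins on a sequenced MiSeq flow cell, with annealed Cy3 and quencher oligos, was imaged in 50 mM Na-HEPES pH 8.0, 25 mM NaCl in 2.5 °C steps up to 60 °C. Signals were normalised to pre-quench Cy3 and to control variants. Melting temperature and folding enthalpy came from bootstrapped two-state fits, inverse-variance combined over four replicates. Fitted temperatures were raised by 9.35 °C to match UV melts.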

[2] = folding enthalpy; higher = less favourable; fluorescence melt of hairpins on a sequencing array, two-state fit; details: sodium 0.088 M
Summary of the method: as §1

| Sequence | Tm [1] [°C] | folding enthalpy [2] [kcal/mol] |
| --- | --- | --- |
| GCTGTAGGAAACTATAGC (((.(((....))).))) | 43.7 | -28.3 |
| GAACACGAAAGTGCTTC ((((((....))).))) | 41.9 | -20.2 |
| CGATCGGAAACGACATCG ((((((....)))..))) | 32 | -24 |
| GGCGGCGAAAGCCTCGCC ((((((....)))..))) | 55.4 | -20.8 |
| GACTCAGGAAACTGAGTC (((((((....))))))) | 60.8 | -46 |
| GATCTAGGGGTAGATC ((((((....)))))) | 36.4 | -30.2 |
| GCTGTTGGAAACAACAAC (.(((((....))))).) | 35.2 | -15.9 |
| GGCTGGCCGAAAGGCGCC (((..(((....)))))) | 61 | -16.4 |
| GCCACTGGAAACGGTGGC (((((.(....).))))) | 58.6 | -50.6 |
| GCGGAAAACCGC ((((....)))) | 49.8 | -16.3 |
| GATGCCGAAAGGCTATC ((((((....))).))) | 43.4 | -13.1 |
| GATCCATCCCTGGATC ((((((....)))))) | 51 | -35.4 |
| GGTGGTCGAAAGACACC (((.(((....)))))) | 54.8 | -17.5 |
| GAACGGGAAACCGTTC ((((((....)))))) | 62.8 | -37.1 |
| GATGTACGAAAGTAAATC (((.(((....))).))) | 35.5 | -23.9 |
| GACTGCGAAAGCAAAGTC ((((((....)))..))) | 47 | -21.7 |
| AGATGGAAACATCT (((((....))))) | 42.1 | -19 |
| GAGTCCGAAAGGAAACTC ((((((....)))..))) | 40.2 | -19.4 |
| CGCCCGCGGAAACGCGCG (((..(((....)))))) | 42.4 | -8.68 |

| Sequence | Tm [1] [°C] | folding enthalpy [2] [kcal/mol] |
| --- | --- | --- |
| GCGTTTACGAAAGTACGC (((..(((....)))))) | 47.9 | -24.4 |
| GCCGATTCGAAAGAAGGC (((..(((....)))))) | 43.2 | -28.9 |
| GATCGTCTAACGATC ((((((...)))))) | 55.6 | -38.7 |
| GCCTGTGGAAACATAGGC ((((.((....)).)))) | 52.4 | -42.2 |
| GAGCGCCCGAAAGGGCTC (((..(((....)))))) | 29.4 | -6.69 |
| GGCGACGCGAAAGCGGCC (((..(((....)))))) | 57.6 | -11.1 |
| GTAGATGGAAACGTCTAC (((((.(....).))))) | 43.6 | -31.3 |
| GTTTATGGAAACATAAAC (((((((....))))))) | 50 | -38.1 |
| GATCGAATATTCGATC ((((((....)))))) | 53.3 | -44.5 |
| GCGAAGCGAAAGCTCGGC ((..(((....)))..)) | 43.5 | -8.3 |
| GTAGGACGAAAGTCATAC (((.(((....))).))) | 52.5 | -28.1 |
| GGCGCGTCGAAAGACGCC (((..(((....)))))) | 47.8 | -7.03 |
| GTAGCGCGAAAGCGATAC (((.(((....))).))) | 68 | -24.1 |
| GAGAGAGGAAACTCTCCC (.(((((....))))).) | 37 | -17 |
| GCTTAGCGAAAGCTGCGC ((..(((....)))..)) | 54.9 | -19.3 |
| GATCTACCCATAGATC ((((((....)))))) | 41.4 | -35.8 |
| GTCTACTCGAAAGAGGAC (((..(((....)))))) | 32.1 | -14.4 |
| GCAAACGGAAACGTCTGC (((.(((....))).))) | 44.7 | -25.2 |
| GTCAGCGAAAGCTAGGAC ((((((....)))..))) | 40 | -14.1 |
